Assay [1] in a line: Selectivity ratio of Ki for CB1 receptor to Ki for CB2 receptor.
In assay [2] the target is T1, Cannabinoid receptor 2 (Homo sapiens, UniProt P34972). The assay is described as follows: Binding affinity to CB2 receptor.
In assay [3] the target is T2, Cannabinoid receptor 1 (Homo sapiens, UniProt P21554). Nature of the assay: Displacement of [3H]CP-55940 from human CB1 receptor expressed in human U87 cells after 1 hr by scintillation counting. Format: cell-based, U-87MG ATCC. Summed up: (§1)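 Membranes from lentivirally transduced U87 glioblastoma cells stably expressing hCB1 or hCB2, sorted on an mKateS158A co-reporter. Cells at 80–90% confluence were homogenised in 50 mM Tris-HCl, 5 mM MgCl2, 2.5 mM EDTA, pH 7.4. Aliquots of 30–50 μg protein were incubated 1 h at 4°C with 2.8 nM [3H]CP-55,940 plus graded compound concentrations, then GF/C-filtered. Ki was derived from the competition curves.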

Assay [4] concerns the target T1, Cannabinoid receptor 2. Nature of the assay: Displacement of [3H]CP-55940 from human CB2 receptor expressed in human U87 cells after 1 hr by scintillation counting. Format: cell-based, U-87MG ATCC. Summed up:
as §1

The next assay is filed under the species Homo sapiens. The assay is described as follows: Selectivity ratio of Ki for human CB1 receptor to Ki for human CB2 receptor.
Assay [5] concerns the target T2, Cannabinoid receptor 1. Nature of the assay: Binding affinity to CB1 receptor.

T2 sequence (P21554 whole entry): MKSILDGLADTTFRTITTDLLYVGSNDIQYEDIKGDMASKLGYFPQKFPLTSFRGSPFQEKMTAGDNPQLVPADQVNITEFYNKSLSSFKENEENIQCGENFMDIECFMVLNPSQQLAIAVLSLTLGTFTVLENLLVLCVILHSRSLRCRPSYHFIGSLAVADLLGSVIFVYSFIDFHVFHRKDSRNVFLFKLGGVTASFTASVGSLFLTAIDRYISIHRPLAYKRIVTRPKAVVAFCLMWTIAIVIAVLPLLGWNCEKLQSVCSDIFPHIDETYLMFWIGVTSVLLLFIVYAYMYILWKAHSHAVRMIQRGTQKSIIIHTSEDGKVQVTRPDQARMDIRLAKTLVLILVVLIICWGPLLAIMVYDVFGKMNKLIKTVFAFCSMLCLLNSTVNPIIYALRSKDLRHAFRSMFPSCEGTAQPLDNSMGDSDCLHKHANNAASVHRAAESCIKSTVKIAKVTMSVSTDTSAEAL
T1 sequence (P34972 whole entry): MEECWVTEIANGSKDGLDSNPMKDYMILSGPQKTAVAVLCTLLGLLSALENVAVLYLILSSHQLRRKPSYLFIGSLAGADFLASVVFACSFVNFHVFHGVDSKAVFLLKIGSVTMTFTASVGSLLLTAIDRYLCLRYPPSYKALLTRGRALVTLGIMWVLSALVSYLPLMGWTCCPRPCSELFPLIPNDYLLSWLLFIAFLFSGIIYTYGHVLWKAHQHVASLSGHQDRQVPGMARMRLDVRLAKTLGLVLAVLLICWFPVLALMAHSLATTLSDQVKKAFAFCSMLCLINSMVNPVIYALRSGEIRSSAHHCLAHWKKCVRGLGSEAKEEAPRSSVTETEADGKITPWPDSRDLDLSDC

`CCCCCc1cc2cc(C(=O)OC)c(=O)[nH]c2c(O)c1OC`: the Ratio Ki in assay [1] turned out to be 262000. This molecule also gave a Ki at Cannabinoid receptor 2 [2] of 0.014 nM.

For the molecule `Cc1c(C(=O)NN2CCCCC2)nn(-c2ccc(Cl)cc2Cl)c1-c1ccc(Cl)cc1`, the Ratio Ki in assay [1] was found to be 32.

For `CCCCOc1c(OC)ccc2cc(C(=O)NCCc3ccc(F)cc3)c(=O)[nH]c12`, the figures for the Ki on Cannabinoid receptor 1 [3] and on Cannabinoid receptor 2 [4] were above 10 µM and 0.0024 µM, respectively. Also, in the assay filed under Homo sapiens, the Ratio Ki was above 4170.

On to `CCCCCC(C)(C)c1cc(OC)c2c(c1)OC(C)(C)[C@@H]1CCC(C)=C[C@@H]21`, for which the Ratio Ki in assay [1] is 170.

Consider `COc1ccc2c(c1)c(CCN1CCOCC1)c(C)n2C(=O)c1cccc(Cl)c1Cl`, for which the Ratio Ki in assay [1] came out at 146. On Cannabinoid receptor 2 [2], this molecule showed a Ki of 14 nM.

As for `CCCCOc1c(OC)ccc2cc(C(=O)NCCc3ccc(N)cc3)c(=O)[nH]c12`, at Cannabinoid receptor 2 [2], the IC50 was 0.00158 µM and the affinity corresponds to a Ki of 22.3 nM.

With `CCCCOc1c(OC)ccc2cc(C(=O)O)c(=O)[nH]c12`, the Ratio Ki in assay [1] was found to be 28300. On Cannabinoid receptor 2 [2], this molecule displayed a Ki of 0.032 nM.

Regarding `CCCOc1c(OC)ccc2cc(C(=O)NCCc3ccc(F)cc3)c(=O)[nH]c12`, the Ratio Ki in assay [1] came out at 16000.

`CCCCCOc1c(OC)ccc2cc(C(=O)NCCN3CCOCC3)c(=O)n(C)c12`: the Ratio Ki in assay [1] turned out to be 11000.

As to `COc1ccc2cc(C(=O)NCc3ccc(F)cc3)c(=O)[nH]c2c1OC`, the Ki at Cannabinoid receptor 1 [3] and on Cannabinoid receptor 2 [4] was above 10 µM throughout. Besides, in the assay listed under Homo sapiens, the Ratio Ki is above 1.

Turning to `CCCCOc1c(OC)ccc2cc(C(=O)NCC(F)c3ccccc3)c(=O)[nH]c12` (centres undefined), the Ki at Cannabinoid receptor 1 [3] is above 10 µM; on Cannabinoid receptor 2 [4], 0.0008 µM. The Ratio Ki in the assay filed under Homo sapiens was above 12500.

For `CCCCOc1c(OC)ccc2cc(C(=O)NCCc3cn(CCF)nn3)c(=O)[nH]c12`, the Ki at Cannabinoid receptor 1 [3] is above 10 µM; at Cannabinoid receptor 2 [4], 2.4 µM. The Ratio Ki in the assay listed under Homo sapiens was above 4.

As for `Cc1ccc(Cn2nc(C(=O)N[C@@H]3C(C)(C)[C@@H]4CC[C@@]3(C)C4)cc2-c2ccc(Cl)c(C)c2)cc1`, the Ratio Ki in assay [1] turned out to be 32.

Turning to `CCCCCc1cc2cc(C(=O)NCCc3ccc(F)cc3)c(=O)[nH]c2c(O)c1OC`, the Ratio Ki in assay [1] amounted to 66600. Besides, the Ki on Cannabinoid receptor 1 [5] was determined as 2400 µM; at Cannabinoid receptor 2 [2], 0.036 nM.

With `CCCCCOc1c(OC)ccc2cc(C(=O)NCCc3ccncc3)c(=O)[nH]c12`, the Ratio Ki in assay [1] is 20800. Moreover, the Ki on Cannabinoid receptor 2 [2] was 0.01 nM.

Consider `CCCCOc1c(OC)c([N+](=O)[O-])cc2cc(C(=O)NCCc3ccc(F)cc3)c(=O)[nH]c12`, for which the Ki on Cannabinoid receptor 1 [3] is above 10 µM; on Cannabinoid receptor 2 [4], 0.0014 µM. For the same molecule, in the assay filed under Homo sapiens, the Ratio Ki was above 7140.

As to `CCCCCCC(C)(C)c1cc(OC)c(C2CCCC(C)(O)C2)c(OC)c1` (centres undefined), the Ratio Ki in assay [1] came to 220. The Ki on Cannabinoid receptor 1 [5] turned out to be 5.05 µM; on Cannabinoid receptor 2 [2], 23 nM.

Consider `CCCCOc1c(OC)ccc2cc(C(=O)NCc3cn(CCF)nn3)c(=O)[nH]c12`, for which the Ki on Cannabinoid receptor 1 [3] was above 10 µM; on Cannabinoid receptor 2 [4], 0.62 µM. Further, the Ratio Ki in the assay listed under Homo sapiens is above 16.

Turning to `CCCCOc1c(OC)ccc2cc(C(=O)NCCCF)c(=O)[nH]c12`, the Ki on Cannabinoid receptor 1 [3] is above 10 µM; at Cannabinoid receptor 2 [4], 0.058 µM. Also, in the assay listed under Homo sapiens, the Ratio Ki is above 172.

As for `COc1ccc2cc(C(=O)NCC(F)c3ccccc3)c(=O)[nH]c2c1OC` (centres undefined), the Ki is above 10 µM on Cannabinoid receptor 1 [3] and 0.022 µM on Cannabinoid receptor 2 [4]. The Ratio Ki in the assay listed under Homo sapiens is above 454.

Turning to `COc1ccc2cc(C(=O)NCCF)c(=O)[nH]c2c1OC`, the Ki on Cannabinoid receptor 1 [3] and on Cannabinoid receptor 2 [4] was above 10 µM in each case. For the same molecule, the Ratio Ki in the assay filed under Homo sapiens is above 1.

In the case of `CCCCCc1cc2cc(C(=O)NCCc3ccc(F)cc3)c(=O)n(C)c2c(O)c1OC`, in assay [1], the Ratio Ki was 20100. Also, the Ki came to 864 µM at Cannabinoid receptor 1 [5] and 0.043 nM at Cannabinoid receptor 2 [2].

For the molecule `CCCCOc1c(OC)ccc2cc(C(=O)NCCF)c(=O)[nH]c12`, the figures for the Ki at Cannabinoid receptor 1 [3] and at Cannabinoid receptor 2 [4] were above 10 µM and 0.486 µM, respectively. For the same molecule, the Ratio Ki in the assay filed under Homo sapiens was above 20.5.

As to `CCCCOc1c(OC)ccc2cc(C(=O)NCc3ccc(F)cc3)c(=O)[nH]c12`, the Ki was above 10 µM at Cannabinoid receptor 1 [3] and 0.0028 µM on Cannabinoid receptor 2 [4]. For the same molecule, the Ratio Ki in the assay filed under Homo sapiens is above 3570.

As to `COc1ccc2cc(C(=O)NCCc3ccc(F)cc3)c(=O)[nH]c2c1OC`, the Ki on Cannabinoid receptor 1 [3] was above 10 µM; on Cannabinoid receptor 2 [4], 0.005 µM.
